Source: ChEMBL document CHEMBL4219181, “Site-specific effect of polar functional group-modification in lipids of TLR2 ligands for modulating the ligand immunostimulatory activity” (Bioorg Med Chem Lett, 2018)
Calls of active or inactive are those of the source. No cut-off for these calls is given here. Where a SMILES comes first, the peptide text is derived from it. The star is where a group is joined. Propyl(2R-PamO,3-PamO) = CCCCCCCCCCCCCCCC(=O)OC[C@H](C*)OC(=O)CCCCCCCCCCCCCCC; X1 = CCCCCCCCCCCCCCCC(=O)OC[C@H](C*)OC(=O)CCCCCNC(=O)CCCCCCCC; X2 = CCCCCCCCCCCCCCCC(=O)OC[C@H](C*)OC(=O)CCNC(=O)CCCCCCCCCCC; X3 = CCCCCCCCCCCCCCCC(=O)OC[C@H](C*)OC(=O)CCCNC(=O)CCCCCCCCCC; X4 = CCCCCCCCCCCCCCCC(=O)OC[C@H](C*)OC(=O)CCCCCCNC(=O)CCCCCCC; X5 = CCCCCCCCCCCCCCCC(=O)OC[C@H](C*)OC(=O)CCCCNC(=O)CCCCCCCCC; X6 = CCCCCCCCCCCCCCCC(=O)O[C@H](COC(=O)CCCCCCCCCCNC(=O)CCC)C*; X7 = CCCCCCCCCCCCCCCC(=O)O[C@H](COC(=O)CCCCCCCCNC(=O)CCCCC)C*; X8 = CCCCCCCCCCCCCCCC(=O)O[C@H](COC(=O)CCCCCCCCCCCNC(=O)CC)C*; X9 = CCCCCCCCCCCCCCCC(=O)O[C@H](COC(=O)CCCCCCCCCNC(=O)CCCC)C*

What was measured:
[1] = tested on: THP-1; experiment: Immunostimulatory activity in human THP1 cells assessed as increase in TNF-alpha production after 24 hrs by ELISA; format: functional, cell-based
[2] = molecular target: Toll-like receptor 2 (Homo sapiens, UniProt O60603); experiment: Inhibition of biotin labelled Pam2CSK4 binding to His tagged human TLR2 after 45 mins by AlphaScreen assay
Toll-like receptor 2 (Homo sapiens, UniProt O60603), sequence (O60603 whole entry): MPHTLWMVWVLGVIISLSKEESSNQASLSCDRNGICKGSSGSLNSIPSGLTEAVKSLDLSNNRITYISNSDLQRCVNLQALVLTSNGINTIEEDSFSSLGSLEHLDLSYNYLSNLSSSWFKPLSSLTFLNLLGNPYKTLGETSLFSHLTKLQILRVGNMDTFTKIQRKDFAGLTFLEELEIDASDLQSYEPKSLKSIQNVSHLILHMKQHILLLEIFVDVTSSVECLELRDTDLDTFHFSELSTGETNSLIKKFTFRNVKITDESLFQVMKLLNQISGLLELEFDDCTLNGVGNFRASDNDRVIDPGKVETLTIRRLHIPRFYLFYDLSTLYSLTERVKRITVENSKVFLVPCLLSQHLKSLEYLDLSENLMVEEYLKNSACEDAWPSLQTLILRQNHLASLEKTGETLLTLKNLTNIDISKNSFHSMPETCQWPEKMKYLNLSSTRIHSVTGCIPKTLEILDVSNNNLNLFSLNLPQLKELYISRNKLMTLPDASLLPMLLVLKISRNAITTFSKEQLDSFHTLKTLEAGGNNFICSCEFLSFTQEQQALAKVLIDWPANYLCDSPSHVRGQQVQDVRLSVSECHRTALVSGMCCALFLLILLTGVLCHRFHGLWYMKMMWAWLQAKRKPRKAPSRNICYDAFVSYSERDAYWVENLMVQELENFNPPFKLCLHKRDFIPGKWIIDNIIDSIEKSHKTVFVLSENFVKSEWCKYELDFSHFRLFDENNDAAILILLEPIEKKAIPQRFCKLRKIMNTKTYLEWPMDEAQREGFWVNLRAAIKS
Procedure, shortened: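 Competitive binding was measured by AlphaScreen using His-tagged human TLR2 protein and biotinylated Pam2CSK4 as the tracer ligand. Competing ligands displace Pam2CSK4-biotin and lower the luminescent proximity signal.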

[3] = tested on: THP-1; experiment: Immunostimulatory activity in human THP1 cells assessed as increase in IL-6 production after 24 hrs by ELISA; format: functional, cell-based
Procedure, shortened: (§1)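 PMA-differentiated THP-1 human monocytic cells were incubated with a range of ligand concentrations. Secreted IL-6 was measured by ELISA. Data are mean ± standard error of triplicate values, and similar results were obtained in two or three independent experiments.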

[4] = tested on: RAW264.7; experiment: Immunostimulatory activity in mouse RAW264.7 cells assessed as increase in IL-6 production at 1 to 100 nM after 24 hrs by ELISA; format: functional, cell-based
Procedure, shortened: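 Murine RAW264.7 macrophages were incubated with various ligand concentrations, and secreted IL-6 was quantified by ELISA. Values are mean ± standard error of triplicates, with results reproduced in two or three independent experiments.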

[5] = tested on: THP-1; experiment: Immunostimulatory activity in human THP1 cells assessed as increase in TNF-alpha production at 1 to 100 nM after 24 hrs by ELISA; format: functional, cell-based
[6] = tested on: THP-1; experiment: Immunostimulatory activity in human THP1 cells assessed as increase in IL-6 production at 1 to 100 nM after 24 hrs by ELISA; format: functional, cell-based; procedure, shortened: as §1
[7] = tested on: RAW264.7; experiment: Immunostimulatory activity in mouse RAW264.7 cells assessed as increase in TNF-alpha production at 1 to 100 nM after 24 hrs by ELISA; format: functional, cell-based
[8] = molecular target: Toll-like receptor 2 (Mus musculus, UniProt Q9QUN7); experiment: Inhibition of biotin labelled Pam2CSK4 binding to mouse TLR2 Fc chimera protein after 45 mins by AlphaScreen assay
Toll-like receptor 2 (Mus musculus, UniProt Q9QUN7), sequence (Q9QUN7 whole entry): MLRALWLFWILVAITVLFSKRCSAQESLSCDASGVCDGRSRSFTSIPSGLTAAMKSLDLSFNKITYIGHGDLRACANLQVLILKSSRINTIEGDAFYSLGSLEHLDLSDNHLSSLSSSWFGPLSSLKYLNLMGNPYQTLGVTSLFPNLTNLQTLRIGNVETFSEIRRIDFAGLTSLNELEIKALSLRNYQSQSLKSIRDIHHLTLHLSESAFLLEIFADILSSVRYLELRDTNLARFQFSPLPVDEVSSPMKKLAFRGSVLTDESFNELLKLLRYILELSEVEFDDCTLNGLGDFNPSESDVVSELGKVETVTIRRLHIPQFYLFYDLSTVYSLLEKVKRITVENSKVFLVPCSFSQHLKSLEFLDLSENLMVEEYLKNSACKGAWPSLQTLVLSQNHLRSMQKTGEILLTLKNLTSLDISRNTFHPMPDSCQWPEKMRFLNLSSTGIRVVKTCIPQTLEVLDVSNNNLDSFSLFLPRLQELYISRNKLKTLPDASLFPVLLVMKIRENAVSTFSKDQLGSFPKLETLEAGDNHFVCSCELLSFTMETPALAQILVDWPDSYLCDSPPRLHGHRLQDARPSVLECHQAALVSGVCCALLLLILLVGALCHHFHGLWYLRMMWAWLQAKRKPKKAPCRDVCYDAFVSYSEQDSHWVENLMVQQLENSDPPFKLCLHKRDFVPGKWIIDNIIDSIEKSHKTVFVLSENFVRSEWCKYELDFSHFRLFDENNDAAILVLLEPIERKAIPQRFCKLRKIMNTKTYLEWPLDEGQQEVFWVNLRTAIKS

| Structure (SMILES) | IC50 [2] [µM] | IC50 [8] [µM] | Activity [1] | Activity [3] | Activity [4] | Activity [5] | Activity [6] | Activity [7] |
| --- | --- | --- | --- | --- | --- | --- | --- | --- |
| CCCCCCCCCCCCCCCC(=O)O[C@H](COC(=O)CCCCCCCCCNC(=O)CCCC)CSC[C@H](N)C(=O)N[C@@H](CO)C(=O)N[C@@H](CCCCN)C(=O)N[C@@H](CCCCN)C(=O)N[C@@H](CCCCN)C(=O)N[C@@H](CCCCN)C(=O)O (H-C(X9)SKKKK-OH) | 6.43 |  | Dose-dependent effect | Dose-dependent effect |  |  |  |  |
| CCCCCCCCCCCCCCCC(=O)O[C@H](COC(=O)CCCCCCCCNC(=O)CCCCC)CSC[C@H](N)C(=O)N[C@@H](CO)C(=O)N[C@@H](CCCCN)C(=O)N[C@@H](CCCCN)C(=O)N[C@@H](CCCCN)C(=O)N[C@@H](CCCCN)C(=O)O (H-C(X7)SKKKK-OH) | 7.52 |  | Dose-dependent effect | Dose-dependent effect |  |  |  |  |
| CCCCCCCCCCCCCCCC(=O)OC[C@H](CSC[C@H](N)C(=O)N[C@@H](CO)C(=O)N[C@@H](CCCCN)C(=O)N[C@@H](CCCCN)C(=O)N[C@@H](CCCCN)C(=O)N[C@@H](CCCCN)C(=O)O)OC(=O)CCCCCNC(=O)CCCCCCCC (H-C(X1)SKKKK-OH) | 4.75 | 4.75 |  |  | Active | Active | Active | Active |
| CCCCCCCCCCCCCCCC(=O)OC[C@H](CSC[C@H](N)C(=O)N[C@@H](CO)C(=O)N[C@@H](CCCCN)C(=O)N[C@@H](CCCCN)C(=O)N[C@@H](CCCCN)C(=O)N[C@@H](CCCCN)C(=O)O)OC(=O)CCCCNC(=O)CCCCCCCCC (H-C(X5)SKKKK-OH) | 4.65 | 5.61 |  |  | Active | Active | Active | Active |
| CCCCCCCCCCCCCCCC(=O)O[C@H](COC(=O)CCCCCCCCCCNC(=O)CCC)CSC[C@H](N)C(=O)N[C@@H](CO)C(=O)N[C@@H](CCCCN)C(=O)N[C@@H](CCCCN)C(=O)N[C@@H](CCCCN)C(=O)N[C@@H](CCCCN)C(=O)O (H-C(X6)SKKKK-OH) | 4.36 |  | Dose-dependent effect | Dose-dependent effect |  |  |  |  |
| CCCCCCCCCCCCCCCC(=O)OC[C@H](CSC[C@H](N)C(=O)N[C@@H](CO)C(=O)N[C@@H](CCCCN)C(=O)N[C@@H](CCCCN)C(=O)N[C@@H](CCCCN)C(=O)N[C@@H](CCCCN)C(=O)O)OC(=O)CCCCCCNC(=O)CCCCCCC (H-C(X4)SKKKK-OH) | 3.37 | 5.69 |  |  | Active | Active | Active | Active |

Continued, in another order:

| IC50 [2] [µM] | IC50 [8] [µM] | Structure (SMILES) | Activity [1] | Activity [3] | Activity [4] | Activity [5] | Activity [6] | Activity [7] |
| --- | --- | --- | --- | --- | --- | --- | --- | --- |
| 3.94 |  | CCCCCCCCCCCCCCCC(=O)O[C@H](COC(=O)CCCCCCCCCCCNC(=O)CC)CSC[C@H](N)C(=O)N[C@@H](CO)C(=O)N[C@@H](CCCCN)C(=O)N[C@@H](CCCCN)C(=O)N[C@@H](CCCCN)C(=O)N[C@@H](CCCCN)C(=O)O (H-C(X8)SKKKK-OH) | Dose-dependent effect | Dose-dependent effect |  |  |  |  |
| 1.68 | 1.04 | CCCCCCCCCCCCCCCC(=O)OC[C@H](CSC[C@H](N)C(=O)N[C@@H](CO)C(=O)N[C@@H](CCCCN)C(=O)N[C@@H](CCCCN)C(=O)N[C@@H](CCCCN)C(=O)N[C@@H](CCCCN)C(=O)O)OC(=O)CCNC(=O)CCCCCCCCCCC (H-C(X2)SKKKK-OH) |  |  | Active | Active | Active | Active |
| 1.96 | 1.38 | CCCCCCCCCCCCCCCC(=O)OC[C@H](CSC[C@H](N)C(=O)N[C@@H](CO)C(=O)N[C@@H](CCCCN)C(=O)N[C@@H](CCCCN)C(=O)N[C@@H](CCCCN)C(=O)N[C@@H](CCCCN)C(=O)O)OC(=O)CCCNC(=O)CCCCCCCCCC (H-C(X3)SKKKK-OH) |  |  | Active | Active | Active | Active |
| 0.426 to 0.55 | 0.349 | CCCCCCCCCCCCCCCC(=O)OC[C@H](CSC[C@H](N)C(=O)N[C@@H](CO)C(=O)N[C@@H](CCCCN)C(=O)N[C@@H](CCCCN)C(=O)N[C@@H](CCCCN)C(=O)N[C@@H](CCCCN)C(=O)O)OC(=O)CCCCCCCCCCCCCCC (H-C(Propyl(2R-PamO,3-PamO))SKKKK-OH) |  |  |  | inactive |  | inactive |
